ChEMBL document CHEMBL1140589, “Dipeptidyl-alpha,beta-epoxyesters as potent irreversible inhibitors of the cysteine proteases cruzain and rhodesain” (Bioorg Med Chem Lett, 2007)
pIC50: −log10 of the molar value.

Key:
[1] = test system: Trypanosoma brucei brucei; assay: (§1) Inhibition of Trypanosoma brucei brucei cathepsin B; settings: concentration not given here
Method in brief: (§2)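 Recombinant T. brucei cathepsin B at 40 nM with Z-Phe-Arg-AMC in buffer A (100 mM Na acetate pH 5.5, 5 mM DTT, 0.001% Triton X-100). Enzyme was preincubated 5 min at 25 °C with inhibitor (500–10,000 nM, DMSO serial dilutions) before substrate addition. Cleavage was followed by fluorescence at ex 355/em 460 nm, 25 °C. IC50 was taken from a semi-log rate versus concentration plot.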

[2] = target: Cruzipain (Trypanosoma cruzi) (UniProt P25779); assay: (§3) Inhibition of cruzain; parameters: concentration or dose not given beside the values; settings: concentration not given here
Sequence of Cruzipain (Trypanosoma cruzi) (P25779 123-467 limits assumed): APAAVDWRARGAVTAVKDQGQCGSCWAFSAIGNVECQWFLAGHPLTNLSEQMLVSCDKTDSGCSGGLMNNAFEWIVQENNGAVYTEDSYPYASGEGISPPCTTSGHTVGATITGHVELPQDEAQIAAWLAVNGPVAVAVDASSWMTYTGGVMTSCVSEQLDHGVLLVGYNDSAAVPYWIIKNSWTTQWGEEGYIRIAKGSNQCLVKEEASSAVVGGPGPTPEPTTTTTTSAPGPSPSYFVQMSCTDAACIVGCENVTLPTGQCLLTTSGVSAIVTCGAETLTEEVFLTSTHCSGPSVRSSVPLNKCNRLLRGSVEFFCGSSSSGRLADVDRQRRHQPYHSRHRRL
Method in brief: (§4)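 Recombinant enzyme at 4 nM with Z-Phe-Arg-AMC substrate in buffer A (100 mM Na acetate pH 5.5, 5 mM DTT, 0.001% Triton X-100). Enzyme and inhibitor were preincubated 5 min at 25 °C, then substrate was added. Inhibitor serial dilutions were made in DMSO, 10–10,000 nM. IC50 was read directly from a semi-log plot of rate versus inhibitor concentration.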

[3] = target: Rhodesain (Trypanosoma brucei rhodesiense) (UniProt Q95PM0); assay: (§5) Inhibition of rhodesain; parameters: concentration or dose not given beside the values; settings: concentration not given here; method in brief: as §4
Sequence of Rhodesain (Trypanosoma brucei rhodesiense) (Q95PM0 1-450): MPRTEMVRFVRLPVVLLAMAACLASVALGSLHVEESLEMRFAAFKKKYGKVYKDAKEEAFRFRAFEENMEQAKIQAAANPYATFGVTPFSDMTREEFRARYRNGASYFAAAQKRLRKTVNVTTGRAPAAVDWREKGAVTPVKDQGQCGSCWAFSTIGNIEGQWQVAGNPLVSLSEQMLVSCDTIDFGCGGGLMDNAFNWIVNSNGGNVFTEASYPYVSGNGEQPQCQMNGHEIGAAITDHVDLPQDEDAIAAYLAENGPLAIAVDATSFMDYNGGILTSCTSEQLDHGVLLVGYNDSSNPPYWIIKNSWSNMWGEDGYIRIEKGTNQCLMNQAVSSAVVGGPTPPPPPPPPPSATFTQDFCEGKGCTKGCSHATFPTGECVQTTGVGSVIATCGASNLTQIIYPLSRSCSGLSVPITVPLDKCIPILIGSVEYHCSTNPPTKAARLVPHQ

[4] = test system: Trypanosoma brucei brucei; assay: Antimicrobial activity against Trypanosoma brucei brucei; type: functional; parameters: concentration or dose not given beside the values
[5] = as §1; method in brief: as §2
Cruzipain = Cruzipain (Trypanosoma cruzi, UniProt P25779); assay: as §3; method in brief: as §4
Sequence of Cruzipain (P25779 whole entry): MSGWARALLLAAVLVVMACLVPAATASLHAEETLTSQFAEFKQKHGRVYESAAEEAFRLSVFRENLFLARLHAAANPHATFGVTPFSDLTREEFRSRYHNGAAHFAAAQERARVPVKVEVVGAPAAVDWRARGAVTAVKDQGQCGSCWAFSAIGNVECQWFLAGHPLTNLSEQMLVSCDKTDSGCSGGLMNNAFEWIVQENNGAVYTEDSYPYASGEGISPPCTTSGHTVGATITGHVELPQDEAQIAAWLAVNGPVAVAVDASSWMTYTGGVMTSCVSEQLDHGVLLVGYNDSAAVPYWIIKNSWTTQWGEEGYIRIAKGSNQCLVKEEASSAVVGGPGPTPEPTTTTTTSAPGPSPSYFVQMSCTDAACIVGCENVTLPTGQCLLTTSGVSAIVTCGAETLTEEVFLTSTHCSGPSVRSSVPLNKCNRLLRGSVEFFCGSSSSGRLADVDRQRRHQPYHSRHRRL

[6] = target: Cruzipain (Trypanosoma cruzi) (UniProt P25779); assay: Ratio of kinact to ki for cruzain; parameters: unit not given here
Method in brief: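 Continuous assay: enzyme was added by the instrument to inhibitor dilutions with Z-Phe-Arg-AMC in pH 5.5 acetate/DTT buffer while fluorescence was recorded. Progress curves were followed 5 min at 25 °C over a 10-fold dilution range of inhibitor. kobs came from pseudo-first-order fits. For hyperbolic kobs dependence, kinact and Ki were fitted by nonlinear regression to a two-step irreversible mechanism with substrate correction.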

Rhodesain = Rhodesain (Trypanosoma brucei rhodesiense, UniProt Q95PM0); assay: as §5; method in brief: as §4
Sequence of Rhodesain (Q95PM0 whole entry): as the sequence (Q95PM0 1-450) above

CCOC(=O)[C@H]1O[C@H]1[C@H](O)[C@H](CCc1ccccc1)NC(=O)[C@H](Cc1ccccc1)NC(=O)OCc1ccccc1
inhibition [1]: 6%
inhibition [2]: 5%
inhibition [3]: -4%
Inhibition [4]: -37%

CCOC(=O)[C@H]1O[C@H]1C(=O)[C@H](CCc1ccccc1)NC(=O)[C@H](Cc1ccccc1)NC(=O)OCc1ccccc1
inhibition [1]: 51%
pIC50 [5]: < 6.00
inhibition [2]: 93%
pIC50 (Cruzipain): 7.70
Ratio [6]: 82900
inhibition [3]: 98%
pIC50 (Rhodesain): 8.46
Inhibition [4]: 42%

CC(C)CCNC(=O)[C@H](CC(C)C)NC(=O)[C@H]1OC1C(=O)O (single isomer, unassigned)
Ratio [6]: 70600

CN1CCN(C(=O)N[C@@H](Cc2ccccc2)C(=O)N[C@H](/C=C/S(=O)(=O)c2ccccc2)CCc2ccccc2)CC1 [K-777]
pIC50 [5]: 5.70
inhibition [2]: 100%
inhibition [3]: 72%
Inhibition [4]: 99%

O=C(N[C@@H](Cc1ccccc1)C(=O)N[C@@H](CCc1ccccc1)C(=O)[C@@H]1CO1)OCc1ccccc1
pIC50 (Cruzipain): 8.00
Ratio [6]: 330000

O=C(N[C@@H](Cc1ccccc1)C(=O)N[C@@H](CCc1ccccc1)C(=O)[C@H]1CO1)OCc1ccccc1
pIC50 (Cruzipain): < 6.00
Ratio [6]: 128000

CCOC(=O)[C@@H]1O[C@@H]1C(=O)[C@H](CCc1ccccc1)NC(=O)[C@H](Cc1ccccc1)NC(=O)OCc1ccccc1
inhibition [1]: 47%
pIC50 [5]: 6.40
inhibition [2]: 55%
pIC50 (Cruzipain): 7.30
Ratio [6]: 25200
inhibition [3]: 80%
pIC50 (Rhodesain): 7.52
Inhibition [4]: -2%

CCOC(=O)[C@@H]1O[C@H]1[C@@H](O)[C@H](CCc1ccccc1)NC(=O)[C@H](Cc1ccccc1)NC(=O)OCc1ccccc1
inhibition [1]: 3%
inhibition [2]: 1%
inhibition [3]: 3%
Inhibition [4]: 17%
